ChEMBL document CHEMBL2040711, “Synthesis, characterization and antimicrobial studies of some new quinoline incorporated benzimidazole derivatives” (2012)

Legend:
Type in all cases: functional
Conditions in all cases: read-out: DIZ
Aspergillus terreus [1] = assay: Antifungal activity against Aspergillus terreus at 12.5 ug/ml after 72 hrs by well plate method
Outline: (§1)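 Sabouraud agar: peptone 10 g, glucose 40 g, agar 20 g per litre water, pH 5.7. Spore suspension made from a loopful of fungus in 3 mL normal saline and lawned on 20 mL agar per dish. Excess decanted, plates dried 1 h at 37 °C. Wells punched and loaded with compound in DMSO (6.25 or 12.5 μg/mL). DMSO control. Triplicate plates held at 25 °C for 72 h. Inhibition zone diameter measured. A. terreus strain NCIM 1325.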

Staphylococcus aureus [2] = assay: Antibacterial activity against Staphylococcus aureus at 6.25 ug/ml after 24 to 48 hrs by well plate diffusion method
Outline: (§2)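 Agar well diffusion: 15-20 mL agar per dish, plates dried 1 h at 37 ± 2 °C in laminar flow, then seeded. Wells cut with an agar punch, each loaded with compound dissolved in DMSO (6.25 or 12.5 μg/mL). DMSO solvent control, ciprofloxacin standard. Plates in triplicate, incubated 37 ± 2 °C for 24–48 h. Inhibition zone diameter read in mm, with SD.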

Staphylococcus aureus [3] = assay: Antibacterial activity against Staphylococcus aureus at 12.5 ug/ml after 24 to 48 hrs by well plate diffusion method; outline: as §2
Escherichia coli [4] = assay: Antibacterial activity against Escherichia coli at 12.5 ug/ml after 24 to 48 hrs by well plate diffusion method; outline: as §2
Xanthomonas sp. [5] = assay: Antibacterial activity against Xanthomonas sp. at 12.5 ug/ml after 24 to 48 hrs by well plate diffusion method; outline: as §2
Salmonella sp. [6] = assay: Antibacterial activity against Salmonella sp. at 12.5 ug/ml after 24 to 48 hrs by well plate diffusion method; outline: as §2
Aspergillus niger [7] = assay: Antifungal activity against Aspergillus niger at 6.25 ug/ml after 72 hrs by well plate method
Aspergillus niger [8] = assay: Antifungal activity against Aspergillus niger at 12.5 ug/ml after 72 hrs by well plate method
Penicillium sp. [9] = assay: Antifungal activity against Penicillium sp. at 6.25 ug/ml after 72 hrs by well plate method
Penicillium sp. [10] = assay: Antifungal activity against Penicillium sp. at 12.5 ug/ml after 72 hrs by well plate method
Aspergillus terreus [11] = assay: Antifungal activity against Aspergillus terreus at 6.25 ug/ml after 72 hrs by well plate method; outline: as §1
Escherichia coli [12] = assay: Antibacterial activity against Escherichia coli at 6.25 ug/ml after 24 to 48 hrs by well plate diffusion method; outline: as §2
Salmonella sp. [13] = assay: Antibacterial activity against Salmonella sp. at 6.25 ug/ml after 24 to 48 hrs by well plate diffusion method; outline: as §2
Aspergillus flavus [14] = assay: Antifungal activity against Aspergillus flavus at 12.5 ug/ml after 72 hrs by well plate method
Xanthomonas sp. [15] = assay: Antibacterial activity against Xanthomonas sp. at 6.25 ug/ml after 24 to 48 hrs by well plate diffusion method; outline: as §2
Aspergillus flavus [16] = assay: Antifungal activity against Aspergillus flavus at 6.25 ug/ml after 72 hrs by well plate method

SMILES | zone of inhibition at 12.5 µg/mL (Aspergillus terreus [1]) | zone of inhibition at 6.25 µg/mL (Staphylococcus aureus [2]) | zone of inhibition at 12.5 µg/mL (Staphylococcus aureus [3]) | zone of inhibition at 12.5 µg/mL (Escherichia coli [4]) | zone of inhibition at 12.5 µg/mL (Xanthomonas sp. [5]) | zone of inhibition at 12.5 µg/mL (Salmonella sp. [6]) | zone of inhibition at 6.25 µg/mL (Aspergillus niger [7]) | zone of inhibition at 12.5 µg/mL (Aspergillus niger [8]) | zone of inhibition at 6.25 µg/mL (Penicillium sp. [9]) | zone of inhibition at 12.5 µg/mL (Penicillium sp. [10]) | zone of inhibition at 6.25 µg/mL (Aspergillus terreus [11]) | zone of inhibition at 6.25 µg/mL (Escherichia coli [12]) | zone of inhibition at 6.25 µg/mL (Salmonella sp. [13]) | zone of inhibition at 12.5 µg/mL (Aspergillus flavus [14]) | zone of inhibition at 6.25 µg/mL (Xanthomonas sp. [15]) | zone of inhibition at 6.25 µg/mL (Aspergillus flavus [16])
Fc1ccc(-c2cc(-c3nc4ccccc4[nH]3)c3cc(Cl)ccc3n2)cc1 | 14 mm | 12 mm | 13 mm | 13 mm | 10 mm | 9 mm | 10 mm | 12 mm | 16 mm | 18 mm | 13 mm |  |  |  |  | 
Fc1ccc(-c2cc(-c3nc4ccc(Cl)cc4[nH]3)c3cc(Cl)ccc3n2)cc1 | 9 mm | 16 mm | 16 mm | 12 mm | 10 mm | 13 mm |  | 10 mm | 12 mm | 17 mm | 9 mm | 12 mm | 10 mm | 17 mm |  | 
Fc1ccc(-c2cc(-c3nc4ncccc4[nH]3)c3cc(Cl)ccc3n2)cc1 | 15 mm | 14 mm | 18 mm | 16 mm | 16 mm | 20 mm | 12 mm | 14 mm |  | 13 mm | 9 mm | 16 mm | 9 mm | 10 mm | 15 mm | 
Fc1ccc(-c2cc(-c3nc4cc(Cl)c(Cl)cc4[nH]3)c3cc(Cl)ccc3n2)cc1 | 10 mm | 10 mm | 12 mm | 17 mm | 16 mm | 28 mm | 12 mm | 12 mm | 12 mm | 19 mm | 9 mm | 12 mm | 20 mm | 13 mm | 14 mm | 13 mm
Fc1ccc(-c2cc(-c3nc4ccccc4[nH]3)c3cc(F)ccc3n2)cc1 | 9 mm | 14 mm | 15 mm | 15 mm | 14 mm | 15 mm | 10 mm | 12 mm | 12 mm | 12 mm | 9 mm | 10 mm | 15 mm | 10 mm | 14 mm | 
Fc1ccc(-c2cc(-c3nc4ccc(Cl)cc4[nH]3)c3cc(F)ccc3n2)cc1 | 14 mm | 12 mm | 12 mm | 11 mm | 12 mm | 11 mm |  | 10 mm | 15 mm | 17 mm | 10 mm | 10 mm |  | 10 mm | 11 mm | 
Fc1ccc(-c2cc(-c3nc4ncccc4[nH]3)c3cc(F)ccc3n2)cc1 | 15 mm | 12 mm | 12 mm | 13 mm | 16 mm | 13 mm | 11 mm | 13 mm | 14 mm | 15 mm | 10 mm |  | 13 mm | 14 mm | 15 mm | 11 mm
Fc1ccc(-c2cc(-c3nc4cc(Cl)c(Cl)cc4[nH]3)c3cc(F)ccc3n2)cc1 | 9 mm | 14 mm | 15 mm | 12 mm | 16 mm | 12 mm | 10 mm | 13 mm |  | 12 mm |  |  | 9 mm | 15 mm | 12 mm | 12 mm
Fc1ccc(-c2cc(-c3nc4ccc(F)cc4[nH]3)c3cc(F)ccc3n2)cc1 | 9 mm | 12 mm | 12 mm | 16 mm | 14 mm | 13 mm | 10 mm | 17 mm | 13 mm | 13 mm | 10 mm | 16 mm | 9 mm |  |  | 
Fc1ccc(-c2cc(-c3nc4ccc(Cl)cc4[nH]3)c3ccccc3n2)cc1 | 16 mm | 12 mm | 13 mm | 16 mm | 15 mm | 17 mm | 15 mm | 18 mm | 12 mm | 12 mm | 10 mm |  | 9 mm | 16 mm | 15 mm | 11 mm
Fc1ccc(-c2cc(-c3nc4ncccc4[nH]3)c3ccccc3n2)cc1 | 10 mm | 16 mm | 16 mm | 14 mm | 14 mm | 12 mm | 14 mm | 16 mm | 16 mm | 17 mm | 9 mm | 14 mm | 9 mm | 11 mm | 10 mm | 
Fc1ccc(-c2cc(-c3nc4ccc(F)cc4[nH]3)c3ccccc3n2)cc1 | 12 mm | 10 mm | 16 mm | 11 mm | 13 mm | 11 mm |  | 14 mm | 12 mm | 15 mm | 12 mm | 10 mm | 10 mm | 14 mm |  | 
COc1ccc2nc(-c3cc(-c4ccc(F)cc4)nc4ccccc34)[nH]c2c1 | 13 mm | 12 mm | 12 mm | 14 mm | 14 mm | 11 mm | 10 mm | 12 mm | 16 mm | 18 mm | 12 mm | 12 mm | 10 mm | 10 mm | 12 mm | 
O=C(O)c1cn(C2CC2)c2cc(N3CCNCC3)c(F)cc2c1=O [CIPROFLOXACIN] |  | 18 mm | 20 mm |  | 22 mm | 31 mm |  |  |  |  |  |  | 19 mm |  | 18 mm | 
OC(Cn1cncn1)(Cn1cncn1)c1ccc(F)cc1F [FLUCONAZOLE] | 18 mm |  |  |  |  |  | 14 mm | 18 mm | 19 mm | 21 mm | 16 mm |  |  | 20 mm |  | 15 mm
